Assay outcomes as filed in PubChem.
Hits are enriched below; roughly 2.5% of the tested compounds scored in any of these assays.
UCH37 DUB inh = blocks the human deubiquitinase UCH37 | Q9Y5K5 | purified proteasome/UCH37, Ub-AMC cleavage fluorescence | inhibition, % (test concentration not listed) | hit rate 0.33% among 330,000 | AID 588478;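 active = mean inhibition over replicate wells above about 20%, limit read from the data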;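 note: 0% = compound-free wells with enzyme and 100% = wells lacking proteasome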
Target sequence (Q9Y5K5 whole entry, looked up): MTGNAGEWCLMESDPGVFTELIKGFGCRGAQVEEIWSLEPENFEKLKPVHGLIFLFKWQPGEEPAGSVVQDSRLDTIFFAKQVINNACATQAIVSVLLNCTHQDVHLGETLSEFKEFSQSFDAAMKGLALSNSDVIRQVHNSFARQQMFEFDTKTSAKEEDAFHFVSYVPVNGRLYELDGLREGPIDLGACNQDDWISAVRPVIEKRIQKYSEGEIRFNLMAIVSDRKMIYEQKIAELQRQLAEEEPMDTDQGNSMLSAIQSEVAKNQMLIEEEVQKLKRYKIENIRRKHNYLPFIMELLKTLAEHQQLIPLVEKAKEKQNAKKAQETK
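assay system = human UCH37 enzyme supplied as purified proteasome complex | amount = proteasome at 0.15 nM in the dispensed enzyme solution | schedule = 30 min compound-proteasome preincubation then 25 min substrate reaction, room temperature | measured by = fluorescence, ex 355 nm, em 460 nm | benchmarks = no-proteasome wells (full inhibition) and compound-free wells (no inhibition)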
MEKK3 PB1 HTS = raises or lowers MEK5 binding to the human MEKK3 PB1 domain; bead-based flow cytometry, Alexa488-MEK5 binding to MEKK3; actives lie on both sides; 0 = blocked by unlabeled MEK5, 100 = vehicle; binding response (% of control), % at 10 µM; hit rate 1.4% among 290,000;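 active = binding response more than 3 SD above or below the average of its plate-row segment, actives on both sides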;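 note: Alexa488 bead fluorescence after subtracting the streptavidin-only scavenger bead signal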
MEKK2 WT-MEK5 = raises or lowers MEK5 binding to wildtype human MEKK2 PB1 domain | Q9Y2U5 | bead flow cytometry, Alexa488-MEK5 binding to MEKK2 WT; actives lie on both sides | binding response (% of control), % at 10 µM | hit rate 1.1% among 290,000 | AID 1531; in the data active = binding response below about 67% or above about 130%
MEKK2mut PB1 HTS = signal of MEK5 binding to mutant human MEKK2 PB1 domain. hit rate 0.35% among 290,000. percent response, % at 10 µM. bead flow cytometry, Alexa488-MEK5 binding to MEKK2 mutant. AID 1530; in the data active = percent response above about 24%, passing the limit was not always enough
T cell HTS = T cell immune modulation candidate; hit rate 0.068% among 330,000; response (vesicle binding), % at 7 µM; AID 2052; 2C CD8+ T cell-vesicle binding, flow cytometry; stronger effect = lower value;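 active = response, share of CD8 T cells binding vesicles, and their 90th percentile fluorescence all below set limits, cut at about 80% in these data, passing the limit was not always enough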;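 note: values below 100% mean blocked vesicle binding to the CD8+ T cells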
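Material: murine 2C transgenic CD8+ T lymphocytes / Also added: QL9-peptide-loaded Drosophila micro-vesicles bearing Ld, ICAM-1 and B7-1 / Schedule: binding step 1.5 h, 37 °C, antibody labelling 20 min, ice / Signal: flow cytometry, PE anti-B7-1 (FL2) versus Alexa647 anti-CD8 (FL8), PFA-fixed / Evaluation: percent CD8+ FL2 mean versus row control / Benchmarks: naked versus QL9-loaded vesicles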
Rce1 inhib = yeast Ras-converting enzyme inhibition | AID 2563 | calls only | hit rate 0.27% among 290,000 | Q03530 | yeast membranes, quenched prenylated peptide cleavage fluorescence;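 active = fall in fluorescence gain of 50% or more versus controls, with final raw signal at or below 3038400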;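 note: plate controls were neutral control wells for no effect and wells lacking membranes for full effect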
Target sequence (Q03530 whole entry, looked up): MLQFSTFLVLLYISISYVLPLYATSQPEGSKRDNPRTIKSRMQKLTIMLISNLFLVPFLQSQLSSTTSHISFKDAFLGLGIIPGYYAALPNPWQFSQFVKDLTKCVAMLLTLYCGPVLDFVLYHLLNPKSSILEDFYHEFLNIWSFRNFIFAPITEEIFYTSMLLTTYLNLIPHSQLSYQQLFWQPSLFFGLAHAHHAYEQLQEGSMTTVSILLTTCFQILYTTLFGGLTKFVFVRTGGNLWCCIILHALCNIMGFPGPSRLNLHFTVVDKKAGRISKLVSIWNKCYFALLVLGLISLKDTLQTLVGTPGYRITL
* hit, by the source's call; i = inactive; x = no result given; + = active, no number; [ ] = another dose, or the depositor's remark.

SMILES | UCH37 DUB inh | MEKK3 PB1 HTS | MEKK2 WT-MEK5 | MEKK2mut PB1 HTS | T cell HTS | Rce1 inhib
CCCCCCCC(=O)NN=C(C)c1ccc(O)cc1O | -31.4 | x | x | x | x | x
CCCCn1c(N)c(N(CC)C(=O)C(c2ccccc2)c2ccccc2)c(=O)[nH]c1=O | 1.0 | 82.0 | 100.0 | 64.0* | 284.3 | i
CNCc1ccccc1Sc1ccc(OC)cc1 | 2.3 | x | x | x | 711.7 | i
Cc1ccc(C=NNc2ccnc3cc(Cl)ccc23)c(C)c1 | -13.4 | x | x | x | x | x
CC(=NNc1nc(N)cc(Cl)n1)c1cccc([N+](=O)[O-])c1 | 7.0 | x | x | x | x | x
CCOC(=O)c1c(NC(=O)c2cccc(N3C(=O)CCC3=O)c2)sc(C)c1C | -72.4 | 104.0 | 97.0 | -2.0 | 246.0 | +
COc1cccc(/C=C2/Sc3ccc(C(=O)NCCN4CCCC4)cc3NC2=O)c1 | 4.1 | 109.0 | 188.0* | 30.0* | 354.4 | i
Cc1cccc(-c2nc3ccccc3c(=O)n2NC(=O)c2cccs2)c1 | 4.4 | 104.0 | 113.0 | 14.0 | 354.5 | i
COc1cc(C=NS(=O)(=O)CCc2ccccc2)ccc1O | 9.4 | x | x | x | x | x
NC(=O)NN=Cc1cc(Br)ccc1OCC(=O)NCc1ccccc1 | 3.4 | x | x | x | x | x
COc1cccc(C=NNC(=O)CC2C(=O)NN=C2C)c1O (stereo not drawn) | -3.6 | x | x | x | x | x
COc1ccc(/C=C/c2nc3ccccc3n2C)cc1 | -86.3 | 110.0 | 110.0 | 12.0 | 490.6 | +
COc1cc(NC(=S)N2CCC(C(N)=O)CC2)c(OC)cc1Cl | 31.0* | 102.0 | 108.0 | 4.0 | 206.0 | i
O=C(NC1CC1)C1=C[C@@H](C2CC2)C[C@@H](OCCCCO)O1 | 23.4* | 106.0 | 100.0 | 1.0 | 581.4 | i
CCCC(CCC(=O)Nc1ccc(C(=O)OCC)cc1)C(=O)O (stereo not drawn) | 2.3 | 102.0 | 105.0 | 1.0 | 324.3 | i
CCCOc1ccc(C=NNC(=O)CN(c2ccc(OCC)cc2)S(C)(=O)=O)cc1 | 2.1 | x | x | x | x | x
COc1ccc2c(C(=O)CN3CCN(c4ccccc4)CC3)c[nH]c2c1 | 0.9 | 107.0 | 33.0* | 67.0* | 400.7 | i
O=C(Cn1nnc(-c2ccccc2)n1)NN=Cc1ccco1 | -0.7 | x | x | x | x | x
CCOc1cccc(C=NNC(=S)NCCN2CCOCC2)c1O | -21.4 | x | x | x | x | x
CN1C(=O)/C(=C\c2ccccc2F)Sc2ccc(C(=O)NC3CCN(Cc4ccccc4)CC3)cc21 | x | 104.0 | 168.0* | 20.0 | 263.1 | i
Cc1c(C)c2ccc(OC(C)C(=O)NCCCN3CCOCC3)c(C)c2oc1=O (stereo not drawn) | -35.3 | 102.0 | 102.0 | 0.0 | 736.9 | +
COc1ccc(C=Nn2cnnc2)cc1Cn1nc(C)c([N+](=O)[O-])c1C | 2.6 | x | x | x | x | x
CCc1ccc[n+](-c2[nH]c(=O)sc2C=NNC([S-])=Nc2ccccc2)c1 | 22.2* | x | x | x | x | x
Cc1[nH]nc(N2CCCCC2)c1[N+](=O)[O-] | 4.7 | 99.0 | 91.0 | -3.0 | 136.1 | i
FC(F)(F)c1ccccc1NN=Cc1cccnc1 | 5.8 | x | x | x | x | x
SMILES | UCH37 DUB inh | MEKK3 PB1 HTS | MEKK2 WT-MEK5 | MEKK2mut PB1 HTS | T cell HTS | Rce1 inhib
N#Cc1c(N2CCN(C(=O)c3ccccc3Cl)CC2)nc(-c2ccccc2)c2c1CCCC2 | -61.8 | x | x | x | 154.1 | i
COc1cc(-c2nc3ccccn3c2/N=C/c2cc(OC)c(OC)c(OC)c2)ccc1O | x | 99.0 | 100.0 | 1.0 | 271.1 | +
COc1cc(C=NNC(=O)c2ccc(O)cc2)ccc1OCC(=O)Nc1cccc([N+](=O)[O-])c1 | 5.5 | x | x | x | x | x
COc1ccc(C)cc1NC(=O)CN1C(=O)COc2ccc(S(=O)(=O)N3CCOCC3)cc21 | 2.7 | 96.0 | 102.0 | 3.0 | 199.4 | +
CCOC(=O)Cc1csc(NC(=O)c2c(O)c3c(n(CC(C)C)c2=O)CCCC3)n1 | 0.1 | 100.0 | -3.0* | 2.0 | 227.6 | i
S=c1[nH]nc(C2CCCCC2)n1N=Cc1ccccc1Cl | 6.1 | x | x | x | x | x
Cc1cc(C(=O)NN=C/C=C/c2ccc([N+](=O)[O-])cc2)n[nH]1 | 6.9 | x | x | x | x | x
COc1ccc2cc(C(=O)C3CCCN(C(=O)c4cc(=O)n(C)c(=O)n4C)C3)ccc2c1 (stereo not drawn) | x | 102.0 | 88.0 | -6.0 | 283.5 | +
Cc1ccc2c(c1)c(/C=C/c1cc[n+](C)cc1)c(C)n2C | x | 101.0 | 117.0 | -11.0 | i | i
COc1ccc(/C=C/C(=O)NCCCN2CCOCC2)cc1 | -1.3 | 100.0 | 99.0 | -3.0 | 187.6 | i
COc1ccc(C=NNC(=O)Cc2ccc(Cl)cc2)cc1OC | 34.8* | x | x | x | x | x
C=CCC[C@H](Cc1ccc(F)cc1)C(=O)OC[C@H](C)NC(=O)[C@@H](CC=C)CC(=O)N[C@H](CO)Cc1ccccc1 | -0.1 | x | x | x | 61.0* | x
CCN1CCCC1CNC(=O)c1ccc2c(c1)NC(=O)/C(=C\c1ccc(C)cc1)S2 (stereo not drawn) | 12.1 | 106.0 | 194.0* | 43.0* | 311.9 | i
O=C(Cc1ccc([N+](=O)[O-])cc1)N/N=C/c1ccc([N+](=O)[O-])o1 | x | 106.0 | 105.0 | 6.0 | 243.6 | i
Cc1cccn2c(=O)c(C=NO)c(N3CCCC3)nc12 | 4.4 | x | x | x | x | x
Cc1occc1C(=O)NN=Cc1sc(N2CCOCC2)nc1-c1ccccc1 | -110.7 | x | x | x | x | x
O=C(O)c1ccc(-c2ccc(O)c(F)c2)cc1 | x | 106.0 | 107.0 | 14.0 | i | +
O=c1nc2sc(=Cc3ccco3)c(=O)n2nc1Cc1ccc(F)cc1 | 0.2 | x | x | x | x | x
C=CCN1C(=O)/C(=C2/C(=O)N(CC(=O)O)c3ccccc32)SC1=Nc1nccs1 | 1.7 | x | x | x | x | x
COc1ccccc1C(=O)NCC(=O)NN=Cc1ccncc1 | 30.1* | x | x | x | x | x
CC(C)n1cc(CN2CCCC(C(=O)Nc3cccc(-c4cc5ccccc5[nH]4)c3)C2)cn1 (stereo not drawn) | x | 104.0 | 180.0* | 22.0 | 328.0 | i
Cc1c(C(=O)Nc2ccc(OC(F)(F)F)cc2)sc2nc3n(c(=O)c12)CCC3 | -0.9 | 99.0 | 100.0 | 0.0 | 470.5 | i
COc1cc(C(=O)N2CCN(C(=O)COc3ccc4ccccc4c3)CC2)cc(OC)c1OC | 27.7* | 104.0 | 103.0 | 6.0 | 427.6 | i
CC(OC(=O)c1ccc2c(=O)n3c(nc2c1)CCC3)C(=O)NC1CCCCC1C (stereo not drawn) | -12.1 | 100.0 | 97.0 | -5.0 | 0.0 | +
